This sample holds only a part of the variants without activity.

To fix the notation:
B1: tRNA (parent)
chain: GUUCCGUUGGCGUAAUGGUAACGCGUCUCCCUCCUAAGGAGAAGACUGCGGGUUCGAGUCCCGUACGGAACG

In the data set the parent is B1. In words: yeast fitness relative to wild type (ratio to wild type); higher = fitter; tRNA-Arg(CCU), competitive growth, 37 C, YPD. Summed up: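 Variants of the tRNA-Arg(CCU) gene, chemically synthesised with a 3% per-site mutation rate at 69 sites, were placed at the native genomic locus in Saccharomyces cerevisiae. The pooled strains were competed in YPD at 37°C for 24 hours in six parallel replicates. Gene amplicons from the start population and from each end population were read by 100-nucleotide paired-end sequencing. Darwinian fitness relative to wild type came from changes in genotype frequencies; genotypes needed ≥ 100 starting reads, and estimates < 0.5 were set to 0.5.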
U2C A15G C61U: the yeast fitness was at most 0.5.

For the variant U2C U16C C22A C29A G51C, the yeast fitness was at most 0.5.

For the variant U2C C33U, the yeast fitness came out at 0.862.

Consider U2C C31A G50C A70G, for which the yeast fitness is at most 0.5.

Regarding U2C U13A U19C C55A A69C, the yeast fitness is at most 0.5.

On to U2C A40U A42C C66U, for which the yeast fitness was at most 0.5.

Regarding U2A U35C G38C U47G, the yeast fitness was at most 0.5.

Consider U2C U35G G52A, for which the yeast fitness was at most 0.5.

In the case of U2C U16C C46G C62G, the yeast fitness was at most 0.5.

U2C A15U: the yeast fitness was 0.653.

Consider U2C C30U U54A, for which the yeast fitness is at most 0.5.

Take U2C C5U C11G C34U A36G C55G A57U G67A: the yeast fitness was at most 0.5.

As to U2C C27U C31U U32G C55A G63A, the yeast fitness is 0.645.

Regarding U2C G51U U54A A70U, the yeast fitness is at most 0.5.

For U2C C66A, the yeast fitness amounted to 0.611.

As for U2C A20U A40U, the yeast fitness is 0.52.

On to U2C C46G A65C, for which the yeast fitness was found to be 0.678.

On to U2C U13C G41A C60G C61G C62U, for which the yeast fitness turned out to be 0.596.

Take U2G A42U U47A: the yeast fitness turned out to be 0.738.

Regarding U2C A37U A40C, the yeast fitness stood at 0.633.

As for U2C U8G C31G A42C C49U G56A C61G, the yeast fitness was at most 0.5.

Take U2C C31G C55U G63A: the yeast fitness is at most 0.5.

On to U2C A65G, for which the yeast fitness turned out to be 0.867.

With U2G A20U C29A G39A A45C, the yeast fitness turned out to be 0.586.

For U2C C30U C31U, the yeast fitness was 0.698.

Take U2G A42C U47A G63C A69C: the yeast fitness was found to be 0.558.

For U2C U19A U26C A45C G52C A70G, the yeast fitness was at most 0.5.

Turning to U2C G9C U13C A20C, the yeast fitness was at most 0.5.

In the case of U2C C5G C11G C29U A36U G50C U54G, the yeast fitness came out at 0.628.

U2G A14U A21C A36C C49A A65G C66G: the yeast fitness is at most 0.5.

In the case of U2C C11A A69U, the yeast fitness was at most 0.5.

Consider U2C G48A G52A, for which the yeast fitness is 0.623.

U2C G6C A42G A65U G67A: the yeast fitness is at most 0.5.

As for U2C U16A U32A A37U C62A, the yeast fitness is at most 0.5.

Turning to U2C U7A A65U, the yeast fitness came out at 0.725.

U2C C11A C22G: the yeast fitness is 0.602.

Turning to U2C C5G A14G, the yeast fitness came to 0.559.

With U2C G51U G58C, the yeast fitness was 0.548.

Turning to U2C U47A C62U, the yeast fitness came to 0.531.

As for U2C C27G U28A A43U A70G, the yeast fitness is at most 0.5.

As for U2G A15U A20C U26A C30G U35A G38C U64A, the yeast fitness was at most 0.5.

As to U2C A14C A43C, the yeast fitness is at most 0.5.

Regarding U2C A20G A42U, the yeast fitness is 0.642.

As for U2C C61U, the yeast fitness is 0.931.

Turning to U2G A15G G17A U28A C29U A45C A69C, the yeast fitness was at most 0.5.

U2C U13C C27A C61U: the yeast fitness is at most 0.5.

Turning to U2G A15C G17C C22G C24A C31A G67C, the yeast fitness worked out at 0.579.

As for U2C C49U G56C, the yeast fitness was at most 0.5.

For the variant U2C U16G C30G G63C, the yeast fitness was at most 0.5.

On to U2C A37G A70C, for which the yeast fitness is 0.561.

For the variant U2C C5G C24U G38C G39A, the yeast fitness is at most 0.5.

With U2C U8A G17C G38A C61A, the yeast fitness was at most 0.5.

For U2G A14G C27G G52C, the yeast fitness is at most 0.5.

Turning to U2C A45U C62U G63C, the yeast fitness is at most 0.5.

Take U2C U26G A70U: the yeast fitness amounted to 0.703.

Regarding U2C A21C G38A, the yeast fitness was 0.594.

On to U2C A21G, for which the yeast fitness was 0.975.

On to U2C A21C, for which the yeast fitness is 0.775.

In the case of U2C C30G C49A, the yeast fitness is at most 0.5.

With U2C C5G C33G C60A G67C, the yeast fitness is at most 0.5.

As to U2C C4A U28C U53C, the yeast fitness was at most 0.5.

Consider U2C U3C C34A G44C C46U G51A, for which the yeast fitness is at most 0.5.

Take U2C C30G C61U G68A: the yeast fitness was at most 0.5.

As to U2C G39C, the yeast fitness was found to be 0.774.

Take U2C C24G C29U A69C: the yeast fitness was at most 0.5.

Take U2G A20C G48C: the yeast fitness is at most 0.5.

As to U2C G6C A65U G67A, the yeast fitness is at most 0.5.

Take U2C U19C A37G C49A: the yeast fitness was at most 0.5.

With U2C G17C G23C G25C U35A A42U C66U, the yeast fitness is at most 0.5.

For the variant U2A U47G C49A C60U A65C, the yeast fitness was at most 0.5.

For U2C G23C G51C, the yeast fitness was at most 0.5.

As to U2C C31G G56A U59A, the yeast fitness was at most 0.5.

Regarding U2C C30U C31A A40U C49A, the yeast fitness is at most 0.5.

As to U2C U47A C49A, the yeast fitness is at most 0.5.

For the variant U2C G23C C31G C33U A42G G52C G58C, the yeast fitness is at most 0.5.

Regarding U2C C22G C31U A36U C49U, the yeast fitness came to 0.649.

In the case of U2C G23C U28C A43U C60A, the yeast fitness is at most 0.5.

For U2G A14C A65C, the yeast fitness is at most 0.5.

For the variant U2C G6A A20U C30U A36U C49A, the yeast fitness is at most 0.5.

For the variant U2G A21C C22G A45U G63C, the yeast fitness was at most 0.5.

Turning to U2A U47G, the yeast fitness was 0.583.

As to U2C G9A C31A C49A U59A C61G, the yeast fitness is at most 0.5.

As to U2C U47A C55G, the yeast fitness is at most 0.5.

For the variant U2C C5G C46U, the yeast fitness is 0.872.

Regarding U2C C11G, the yeast fitness amounted to 0.617.

Regarding U2C C11A C22G U53G, the yeast fitness is at most 0.5.

As for U2C C27G U28A A43U A69U, the yeast fitness is 0.541.

On to U2C G56A A65G, for which the yeast fitness is 1.27.

On to U2C A14G A36C U47A C61A, for which the yeast fitness is at most 0.5.

In the case of U2C G52C U59G, the yeast fitness is at most 0.5.

For U2C C4U C30A, the yeast fitness stood at 0.716.

For U2C C5A C11A A40G, the yeast fitness is at most 0.5.

As to U2C G12C A40C G67A, the yeast fitness is at most 0.5.

For U2C C46U U64A, the yeast fitness turned out to be 0.688.

Regarding U2G A36U A45U U53A, the yeast fitness was at most 0.5.

Take U2C A20C C27U: the yeast fitness was found to be 0.838.

For U2C U7G A40C G51A G67A, the yeast fitness is at most 0.5.

With U2C C31G G56A, the yeast fitness was determined as 0.687.

With U2C A42U C62U, the yeast fitness came out at 0.571.

For the variant U2C G12A G18C C33U A69C, the yeast fitness was found to be 0.565.

In the case of U2C U35A, the yeast fitness is 0.62.

On to U2C C46U A65U, for which the yeast fitness amounted to 1.06.

On to U2C U26C C46U, for which the yeast fitness came to 0.683.

Consider U2C U7A A37G A42U G48C C55U C66G, for which the yeast fitness was at most 0.5.

Consider U2C A14G G18A A70C, for which the yeast fitness was at most 0.5.

Consider U2C G12A A15G C29G C33G G41C C66U, for which the yeast fitness is at most 0.5.

For U2C C4U A21C U28C C31A U32C, the yeast fitness is at most 0.5.

As to U2C G25A A37G A70C, the yeast fitness was at most 0.5.

In the case of U2C C27U U28G C33G A36G, the yeast fitness amounted to 0.544.

As to U2C G48C, the yeast fitness is 1.11.

U2C U3C U19A: the yeast fitness stood at 0.629.

With U2C A40G, the yeast fitness was found to be 0.984.

In the case of U2C C29G G39C C55A, the yeast fitness is at most 0.5.

As to U2C C24A U26A U47C C61U, the yeast fitness turned out to be 0.628.

As for U2C C27G G51A, the yeast fitness was at most 0.5.

Consider U2G A40U C49A, for which the yeast fitness was 0.547.

On to U2C C11A C31U C33U A42C C61U, for which the yeast fitness is at most 0.5.

Turning to U2C G6C A21C C66U, the yeast fitness was at most 0.5.

With U2C C4A C34A A43G G52C C61A, the yeast fitness was at most 0.5.

As for U2C U7C U19C C34U G52A U59A, the yeast fitness was at most 0.5.

In the case of U2C U3A C24A C27U G56C C66U, the yeast fitness came to 0.562.

For U2C A21G C33G, the yeast fitness was at most 0.5.

As to U2C G50C, the yeast fitness worked out at 0.733.

With U2C G50U, the yeast fitness came to 0.825.

With U2G A21U A36U A45U A65U A70U, the yeast fitness was at most 0.5.

On to U2C A70C, for which the yeast fitness amounted to 0.972.

U2C C49A: the yeast fitness was determined as 0.685.

With U2C A15G G38C U64A G68A A69C, the yeast fitness is at most 0.5.

As to U2A U59A, the yeast fitness was 0.917.

With U2C U8C A20U U28A G67U, the yeast fitness was at most 0.5.

For U2C A14G U28A, the yeast fitness worked out at 0.534.

For the variant U2C C5U, the yeast fitness came out at 0.98.

On to U2C C5G, for which the yeast fitness was 0.738.

Turning to U2C A20G U47A U53A C62U C66U, the yeast fitness is at most 0.5.

Turning to U2C A43C, the yeast fitness was found to be 0.874.

For U2C C29U C46G G51A G52C, the yeast fitness was 0.557.

Take U2G A21C C22U A70U: the yeast fitness was at most 0.5.

Turning to U2C C4U C34A G58A, the yeast fitness is at most 0.5.

For the variant U2C C22U, the yeast fitness is 0.842.

With U2C C22G, the yeast fitness was determined as 0.878.

As to U2C G10C, the yeast fitness amounted to 0.724.

As for U2C G17A A69C, the yeast fitness was 0.576.

Consider U2C A40C G50A C66U, for which the yeast fitness is at most 0.5.

Take U2C A14G C29A C33G: the yeast fitness worked out at 0.565.

With U2C C4G C22U C30A A65U, the yeast fitness is at most 0.5.

Take U2C U19G U28G: the yeast fitness was at most 0.5.

U2C C31G G58A G67U: the yeast fitness was at most 0.5.

As to U2C C66U A69U, the yeast fitness was 0.603.

U2G A15G U26C C34U: the yeast fitness was 0.611.

As to U2C C55U, the yeast fitness is 0.792.

Consider U2C C46U, for which the yeast fitness is 0.959.

For U2C U3C, the yeast fitness was 0.885.

As to U2C U7G A15G A45U G50A A57C, the yeast fitness is at most 0.5.

For the variant U2C U53C C61G, the yeast fitness is at most 0.5.

U2C G12C: the yeast fitness is 0.831.

On to U2C A57G, for which the yeast fitness came to 0.891.

Consider U2C U54A A70U, for which the yeast fitness amounted to 0.555.

As to U2G A21C C22U C60G, the yeast fitness was at most 0.5.

U2C U19C A37G C49A C66G: the yeast fitness is at most 0.5.

Take U2C C4U G10C A57C: the yeast fitness is at most 0.5.

Regarding U2C G67C, the yeast fitness stood at 0.741.

On to U2C U26C, for which the yeast fitness came out at 0.947.

Regarding U2C C33U A69U, the yeast fitness is at most 0.5.

Take U2C C5A A40G: the yeast fitness is 0.563.

For the variant U2C G58C, the yeast fitness stood at 1.05.

As to U2C C27G C46U, the yeast fitness came out at 0.705.

Take U2C U13A: the yeast fitness was 0.805.

Values taken from the RNAGym collection of RNA variant scans (doi:10.1126/science.aae0568).
